Compounds with a hit are over-represented: about 3.5% of the library has one in this group of screens.
MrgX1 ag: human MrgX1 receptor agonism, primary screen. Q96LB2. MrgX1-HEK293 cells, Fluo-4 calcium fluorescence, agonist mode; stronger effect = higher value. B-score at 10 µM. actives 0.44% (n = 310,000). AID 588627;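 active = calcium response B-score plate-corrected fluorescence ratio at least 3 library SD, with starting fluorescence B-score inside 5 SD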
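System – MrgX1-expressing HEK293 cells · Incubation – cells plated overnight, dye loaded 0.5 h 37 °C, 0.5 h room temperature · Technique – kinetic Fluo-4 NW fluorescence of intracellular calcium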
RGS4 act: potentiators or activators of RGS4; actives 0.92% (n = 310,000); B-score at 10 µM; HEK293 M3R/inducible RGS4, carbachol calcium flux Fluo4; stronger effect = lower value; AID 463111;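 active = B-score of the integrated calcium signal more than 4 SD below the library mean, with starting fluorescence not abnormally high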;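 note: negative B-score means reduced calcium response which marks RGS4 activation or potentiation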
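System: HEK293 FlpIn-TREx cells, stable M3R, doxycycline-inducible RGS4. Timing: overnight RGS4 induction, 30 min dye load 37 °C, 20 min compound RT. Also added: carbachol, ECmax concentration. Measured by: Fluo4 fluorescence kinetic imaging of calcium. Evaluation: integrated calcium ratio converted to B score.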
MrgX1 allo act: allosterically activates human MrgX1 receptor signaling; Q96LB2; MrgX1-HEK293, Fluo-4 calcium flux, FDSS; stronger effect = higher value; B-score at 10 µM; actives 0.63% (n = 310,000);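 active = plate-corrected calcium response at least 3 library SD above typical, normal starting fluorescence, not activating the receptor alone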;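 note: compound read alongside a low EC10 to EC30 dose of BAM8-22 agonist; peak minus trough fluorescence over baseline measured at the second addition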
MrgX1 antagonist: blocks BAM8-22 activation of human MrgX1 receptor; Q96LB2; MRGX1-HEK293 calcium flux, Fluo-4, BAM8-22 antagonism; stronger effect = lower value; B-score at 10 µM; actives 1.3% (n = 310,000); AID 588676;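 active = calcium-response B-score plate-corrected more than 3 library SD below zero, starting fluorescence within 5 deviations, no agonist response on first addition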;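 note: peak minus trough fluorescence over baseline after final BAM8-22 challenge near maximal dose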
RGS4 inh: inhibitors of human RGS4 | actives 0.45% (n = 310,000) | B-score at 10 µM | HEK293 M3R/RGS4 inducible, Fluo-4 calcium flux; stronger effect = higher value; triggered by carbachol at its EC20 | P49798;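 active = B-score, a plate-corrected calcium signal, over three deviations above library mean, with baseline fluorescence within five deviations of library mean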;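 note: RGS4 expression induced by doxycycline in cells with stable M3 receptor; B-score is computed from the integrated fluorescence ratio over baseline after carbachol; higher B-score means a larger calcium signal and so more RGS4 inhibition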
Target sequence (P49798 whole entry, looked up): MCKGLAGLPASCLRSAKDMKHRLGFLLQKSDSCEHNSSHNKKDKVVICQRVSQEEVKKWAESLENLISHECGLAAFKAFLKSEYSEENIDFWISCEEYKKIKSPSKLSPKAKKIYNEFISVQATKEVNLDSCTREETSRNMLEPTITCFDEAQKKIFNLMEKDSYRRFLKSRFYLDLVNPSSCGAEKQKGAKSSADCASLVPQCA
A number is an active result; i = inactive; nt = not tested or not shown.

SMILES | MrgX1 ag | RGS4 act | MrgX1 allo act | MrgX1 antagonist | RGS4 inh
Cn1c(=O)cc(OCC(=O)NCCCN2CCN(Cc3ccccc3)CC2)c2ccccc21 | i | i | i | -4.5 | i
CSc1ccc(CN(C)C(=O)C23CC4CC(CC(Cl)(C4)C2)C3)cc1 | i | i | i | i | i
COc1cc(CNC(C)(C)C)cc(Br)c1OCc1cccs1 | i | i | i | -6.14 | i
Cc1ccc(C(=O)OCC(=O)Nc2sc3c(c2C#N)CCCCC3)cc1NC(=O)c1ccco1 | i | i | i | i | i
O=C(Cn1c(=O)n(-c2ccccc2)c(=O)n1CC(=O)N1CCCCC1)N1CCCCC1 | 36 | i | i | i | i
O=C(/C(=C/c1ccccc1)n1cncn1)c1ccc(Cl)cc1Cl | 27 | i | i | i | i
O=C(COc1ccc([N+](=O)[O-])cc1Cl)NCCc1ccccc1 | i | i | 8.95 | i | i
CCOc1ccccc1N(C)C(=O)c1sc2ncn(CC(=O)N3CCCCC3C)c(=O)c2c1C (stereo not drawn) | i | i | i | i | i
O=C(NC1CCCC1)C1CCCN(S(=O)(=O)c2ccc(F)cc2)C1 (stereo not drawn) | i | i | i | i | i
O=C(CSCc1c(Cl)cccc1Cl)Nc1ccc2c(c1)OCO2 | i | -7.5 | i | i | i
O=C1/C(=C/C=C/c2ccccc2)Oc2c1ccc(O)c2CN1CCN(CCO)CC1 | i | i | i | -5.7 | i
Cc1cccc(CC(=O)Nc2ccc(C(=O)N3CCOCC3)cc2)c1 | i | i | i | i | i
CC(C)(C)c1cc(CCC(=O)NNC(=S)NC(=O)c2ccccc2)cc(C(C)(C)C)c1O | 49.7 | i | i | i | i
Cc1nc(C)c(C(=O)NNC(=O)Nc2ccc(Cl)cc2)s1 | i | i | i | i | i
COc1ccc(/C=C2/SC(=S)N(CCC(=O)O)C2=O)cc1 | 31 | i | i | i | i
COc1ccc(Cc2noc(CN(C)CC(O)c3ccccc3)n2)cc1OC (stereo not drawn) | i | i | i | -5.2 | i
O=C(Nc1ccccc1)c1ccccc1NC(=O)C1CCCCC1 | i | i | i | i | i
CCCNC(=O)Cn1sc2nc(C)cc(C)c2c1=O | i | i | i | i | i
CCn1c(=O)cc(OCC(=O)NCCCN2CCCC2=O)c2ccccc21 | i | i | i | i | i
CCOC(=O)c1c(N2C(=O)Nc3cc(Cl)c(Cl)cc3N2O)sc2c1CCCCC2 | 50 | nt | i | i | nt
COc1ccc(OC)c(/C=C2\Oc3cc(OCC(=O)N4CCC[C@H]4C(=O)O)ccc3C2=O)c1 | 31 | i | i | i | i
CCC(=O)N1CCN(c2ccnc3cc(Cl)ccc23)CC1 | i | i | i | i | i
Cc1nn(-c2ccccc2)c(Cl)c1/C=N/NC(N)=O | i | i | i | i | i
C[C@@H](C(=O)CC(=O)OC(C)(C)C)[C@@H](O)c1ccccc1 | i | i | i | i | i
CCCCN(C(=O)C1CC(=O)N(Cc2ccc(C)cc2)C1)c1c(N)n(CC(C)C)c(=O)[nH]c1=O (stereo not drawn) | i | i | i | -7.2 | i
SMILES | MrgX1 ag | RGS4 act | MrgX1 allo act | MrgX1 antagonist | RGS4 inh
NC(=O)c1sc2nc(-c3cccs3)ccc2c1N | i | i | i | i | i
Cc1c(Nc2ccc(C=O)cc2)c(=O)n(-c2ccccc2)n1C | i | i | i | i | i
O=S(=O)(Nc1cccnc1)c1ccc(Br)c2ccccc12 | i | i | i | i | i
CC1CC(=O)c2c(cc3c(-c4c(O)cc(O)c5c(O)c6c(cc45)OC(C)CC6=O)c(O)cc(O)c3c2O)O1 (stereo not drawn) | i | i | i | -6.8 | i
N#CCC(=O)NNc1c([N+](=O)[O-])cc(C(F)(F)F)cc1[N+](=O)[O-] | i | i | i | i | i
CCn1cc(CN2CCC(C(=O)Nc3ccc(Oc4cccnc4)cc3)CC2)cn1 | i | i | i | i | i
Cc1ccc(-c2cc(C(=O)Nc3ccc(S(=O)(=O)Nc4ncccn4)cc3)[nH]n2)c(O)c1C | i | i | i | i | i
O=C(O)CC1SC(N/N=C/c2ccc(Br)cc2)NC1=O (stereo not drawn) | i | i | i | -5.7 | i
O=C(Nc1cccc([N+](=O)[O-])c1)c1cc2ccccc2cc1O | i | i | i | -4.83 | i
CCCCN(C(=O)c1ccc(Cl)c(S(=O)(=O)N2CCOCC2)c1)c1c(N)n(CCC)c(=O)[nH]c1=O | i | i | i | i | i

Compound activity as filed in PubChem BioAssay.
